Measurements: BindingDB's records for doi:10.1021/jm010816q (Eth Zurich, 2001)
Residues, ends and D or L forms follow the SMILES beside them.

Columns and labels:
[1] = molecular target: Somatostatin receptor type 1 (Homo sapiens, UniProt P30872); test: Binding assay at human somatostatin receptor 1 (hsst1) expressed in CCL-39 cells using LTT-CST-14-(Tyr10) as radioligand.
Procedure, shortened: (§1)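 Chinese hamster lung fibroblast CCL39 cells stably expressing each hsst receptor; crude membrane homogenates in 10 mM HEPES pH 7.5, 0.5% BSA, 5 mM MgCl2, 5 mg/mL bacitracin. Vacuum filtration, bound radioactivity counted. Triplicate curves fitted by nonlinear regression; pKD reported.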

[2] = molecular target: Somatostatin receptor type 4 (Homo sapiens, UniProt P31391); test: Binding assay at human somatostatin receptor 4 (hsst4) expressed in CCL-39 cells using LTT-CST-14-(Tyr10) as radioligand.; procedure, shortened: as §1
Somatostatin receptor type 4, sequence (P31391 whole entry): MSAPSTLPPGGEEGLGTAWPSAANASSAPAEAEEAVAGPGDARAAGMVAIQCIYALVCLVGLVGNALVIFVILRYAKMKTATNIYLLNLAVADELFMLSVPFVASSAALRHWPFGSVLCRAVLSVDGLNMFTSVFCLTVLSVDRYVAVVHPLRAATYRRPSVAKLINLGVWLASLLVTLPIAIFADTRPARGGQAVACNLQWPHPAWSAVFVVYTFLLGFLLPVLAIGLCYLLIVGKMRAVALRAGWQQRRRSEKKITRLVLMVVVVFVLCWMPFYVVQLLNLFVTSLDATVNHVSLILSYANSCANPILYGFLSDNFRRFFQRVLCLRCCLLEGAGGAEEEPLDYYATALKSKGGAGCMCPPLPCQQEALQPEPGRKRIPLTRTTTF

[3] = molecular target: Somatostatin receptor type 3 (Homo sapiens, UniProt P32745); test: Binding assay at human somatostatin receptor 3 (hsst3) expressed in CCL-39 cells using LTT-CST-14-(Tyr10) as radioligand.; procedure, shortened: as §1
Somatostatin receptor type 3, sequence (P32745 whole entry): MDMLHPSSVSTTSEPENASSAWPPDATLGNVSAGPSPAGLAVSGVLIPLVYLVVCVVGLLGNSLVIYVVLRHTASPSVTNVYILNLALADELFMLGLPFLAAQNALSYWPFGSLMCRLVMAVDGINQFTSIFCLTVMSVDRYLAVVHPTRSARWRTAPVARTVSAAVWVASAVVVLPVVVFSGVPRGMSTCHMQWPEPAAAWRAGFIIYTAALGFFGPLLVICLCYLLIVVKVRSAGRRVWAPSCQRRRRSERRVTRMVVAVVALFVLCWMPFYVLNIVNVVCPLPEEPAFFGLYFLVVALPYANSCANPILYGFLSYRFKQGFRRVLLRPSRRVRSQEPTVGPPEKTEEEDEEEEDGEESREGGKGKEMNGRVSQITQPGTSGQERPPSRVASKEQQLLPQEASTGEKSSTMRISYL

[4] = molecular target: Somatostatin receptor type 5 (Homo sapiens, UniProt P35346); test: Binding assay at human somatostatin receptor 5 (hsst5) expressed in CCL-39 cells using LTT-CST-14-(Tyr10) as radioligand.; procedure, shortened: as §1
Somatostatin receptor type 5, sequence (P35346 whole entry): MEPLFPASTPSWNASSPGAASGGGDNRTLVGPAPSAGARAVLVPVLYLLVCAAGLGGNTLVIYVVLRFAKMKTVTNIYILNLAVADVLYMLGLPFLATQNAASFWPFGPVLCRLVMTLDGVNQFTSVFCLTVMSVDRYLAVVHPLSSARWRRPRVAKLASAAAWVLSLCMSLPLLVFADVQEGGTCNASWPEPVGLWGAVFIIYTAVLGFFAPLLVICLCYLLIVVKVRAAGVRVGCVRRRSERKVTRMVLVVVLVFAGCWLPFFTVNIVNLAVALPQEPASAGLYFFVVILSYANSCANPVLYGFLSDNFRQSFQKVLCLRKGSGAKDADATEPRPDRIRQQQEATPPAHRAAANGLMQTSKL

[5] = molecular target: Somatostatin receptor type 2 (Homo sapiens, UniProt P30874); test: Binding assay at human somatostatin receptor 2 (hsst2) expressed in CCL-39 cells using LTT-CST-14-(Tyr10) as radioligand.; procedure, shortened: as §1
Somatostatin receptor type 2, sequence (P30874 whole entry): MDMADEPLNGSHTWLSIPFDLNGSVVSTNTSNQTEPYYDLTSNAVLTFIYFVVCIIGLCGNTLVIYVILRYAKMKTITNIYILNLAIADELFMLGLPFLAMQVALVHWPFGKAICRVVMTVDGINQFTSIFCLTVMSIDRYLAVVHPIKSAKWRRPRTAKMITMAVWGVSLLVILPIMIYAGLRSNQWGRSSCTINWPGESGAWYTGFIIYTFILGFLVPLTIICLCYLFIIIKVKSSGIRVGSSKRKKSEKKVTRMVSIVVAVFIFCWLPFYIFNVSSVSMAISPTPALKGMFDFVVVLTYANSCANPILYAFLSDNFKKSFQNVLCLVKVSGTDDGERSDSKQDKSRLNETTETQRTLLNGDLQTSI

Somatostatin receptor type 1, sequence (P30872 whole entry): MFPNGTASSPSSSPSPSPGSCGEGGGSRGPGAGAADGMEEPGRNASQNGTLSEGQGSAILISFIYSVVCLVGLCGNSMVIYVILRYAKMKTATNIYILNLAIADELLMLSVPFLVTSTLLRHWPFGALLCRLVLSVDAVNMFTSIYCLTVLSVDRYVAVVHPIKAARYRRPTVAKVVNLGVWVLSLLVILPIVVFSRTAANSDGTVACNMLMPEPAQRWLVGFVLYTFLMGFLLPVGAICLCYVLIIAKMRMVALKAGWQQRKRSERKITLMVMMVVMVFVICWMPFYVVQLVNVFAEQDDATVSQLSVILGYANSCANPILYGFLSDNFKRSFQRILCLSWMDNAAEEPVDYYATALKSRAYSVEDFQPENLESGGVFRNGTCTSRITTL

Row | Kd [1] | Kd [2] | Kd [3] | Kd [4] | Kd [5] | Structure (SMILES)
1 | 13.2 µM | 0.083 µM | > 10 µM | > 10 µM | > 10 µM | CC(=O)N[C@H](CC(=O)NC[C@H](CCCCN)C(=O)N[C@H](CC(=O)N[C@H](CC(N)=O)Cc1ccccc1)Cc1c[nH]c2ccccc12)[C@@H](C)O
2 | > 100 µM | > 100 µM | > 10 µM | > 100 µM | > 100 µM | CC(=O)N[C@H](CC(=O)N[C@@H](CCCCN)CC(=O)N[C@H](CC(=O)N[C@H](CC(N)=O)Cc1ccccc1)Cc1c[nH]c2ccccc12)[C@@H](C)O
3 | > 100 µM | > 10 µM | > 10 µM | > 100 µM | > 100 µM | CC(=O)N[C@H](C(=O)N[C@@H](CCCCN)C(=O)N[C@@H](Cc1c[nH]c2ccccc12)C(=O)N[C@@H](Cc1ccccc1)C(N)=O)[C@@H](C)O (Ac-TKWF-NH2)
